Measured values as given in the EternaBench riboswitch data.

Tested on: MS2 coat protein
Assay: apparent Kd, MS2 coat protein; higher = weaker binding; RNA-MaP array; FMN 200 µM where present
Procedure, shortened: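 The titrant was SNAP-549-labelled MS2 coat protein, run from 0.7 or 1.5 nM in doubling steps to 3 µM. It was applied to designs transcribed by stalled E. coli RNA polymerase on Illumina sequencing-chip clusters, without ligand first and then with constant ligand, in 100 mM Tris-HCl pH 7.5, 80 mM KCl, 4 mM MgCl2, BSA, DTT, yeast tRNA and Tween-20. The apparent Kd is the median of filtered per-cluster binding-curve fits, with green signal normalised to red-channel RNA signal and control-cluster median Fmax.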

[1] = designed as: OFF switch for flavin mononucleotide, no ligand
[2] = ligand present: flavin mononucleotide, designed as: OFF switch for flavin mononucleotide
[3] = designed as: ON switch for flavin mononucleotide, no ligand
[4] = ligand present: flavin mononucleotide, designed as: ON switch for flavin mononucleotide

Sequence | apparent Kd [1] | apparent Kd [2] | apparent Kd [3] | apparent Kd [4]
UACGAGUCAGGAUAUUGGGCAAUAGCAUUACGGAACGAUCACAAGAAGGGACAUGAGGAUCACCCAUGUUAUAU | 0.0238 µM | 0.0217 µM |  | 
GUCAGCUCGUGAGGAUAUACAUCACUGCUUCGGCAGUGUAUUAAGACUACAUGAGGAUCACCCAUGUAGAAGGCACGAGCUGAU | 0.0174 µM | 0.0179 µM |  | 
UGCGGUAGAGGAUAUACGUAGAAGUAGAUUCAUGUAAAACUACAUGAGGAUCACCCAUGUAGAAGGCUAUCGCU | 0.0229 µM | 0.23 µM |  | 
UUGGACGUCGUAGGAUAUGUAGGAUAUUCCUACAUGAGGAUCACCCAUGUUGACAUGGAAGAAGGACAGACGGACGAUGUCCAU |  |  | 0.337 µM | 0.00852 µM
AAUUAAUUAAUUAAUAUACAUGAGGAUCACCCAUGUAAGAUCAAGGAUAUCAGCUCGAAUAGAGCUGAGAAGGUGAUCACAUGU |  |  | 0.533 µM | 0.673 µM
AUCCAGGUAACAUGAGGAUCACCCAUGUUCCUUCGCUCUGGCAAGGAUAUGAAGGGAUUGUCCCAUCAGAAGGUGCAUGGGUGC |  |  | 0.023 µM | 0.0199 µM
CGCUAAGAGAACGAUACGAGAAGACAUGAGGAUCACCCAUGUAGAAGGACAACGGAAUAAACGUUGUAGGAUAUACACUUAGCG | 0.015 µM | 0.0206 µM |  | 
CUGAGCUGAGGAUAUACAUGAGGAUCACCCAUGUGUUGGAGCUUGCGUACAGGCAGAUGUAGAAGGCAGUUCGG | 0.0236 µM | 0.0882 µM |  | 
UGUCGGAGCAGAGGAUAUACAUGAGGAUCACCCAUGUAAAUGAAUGAAGCCUGGAAACAGGCAAUGUAGAAGGCUGCUCCGACA | 0.0172 µM | 0.0537 µM |  | 
CGCGAAAGAUUAUUAUGAAUAAACAUGAGGAUCACCCAUGUAUAGGAUAUGCAGUGGAAUACACUGCAGAAGGAUACAUACGCG | 0.0222 µM | 0.123 µM |  | 
AAAAAACAUGAGGAUCACCCAUGUAAGGAUAUCGUGCAGAAAAAAAAAAAAAACUGCACGAGAAGGUACUUGGA | 0.081 µM | 0.143 µM |  | 
UCGCCAGGUACAGGAUAUGUGGAUCAGUCAAGUAACUUGCUGAACAUGAGGAUCACCCAUGUAUCACAGAAGGGUGCCUCAAAA |  |  | 0.199 µM | 0.0108 µM
AAUUAUUGAUGAGGAUAUUGUGGUGAAACACCACAAGAAGGCAUUAUACACAUGAGGAUCACCCAUGUGAGCCUGAUGCUUAUG | 0.0167 µM | 0.0212 µM |  | 
UAGUAUAAGGGCAUUAAACAUGAGGAUCACCCAUGUACAAUAGAGGAUAUGCAUUUCAGUUUAGAGUAGAAGGUUAGAGAAUAU | 0.0356 µM | 0.0411 µM |  | 
CGAUAUAUGAAGGGCGAACGCGCACAUGAGGAUCACCCAUGUAGAAGGCGAUCCGCAACGCGGAUCGAGGAUAUAUAGUAUACG | 0.0327 µM | 0.034 µM |  | 
ACAUGAUACUAGGAUAUCAGCAUACUUCAAUGUUGAGAAGGAGUAACAUGAGGAUCACCCAUGUAUCCAACAUG | 0.0469 µM | 0.219 µM |  | 
UUACAUACAAAGGUACAUGAGGAUCACCCAUGUUUGUUGGGAAGAAGGGUAACAGUACUACAUAUAUAGGAUAUUUCACAAAUG |  |  | 0.106 µM | 0.0734 µM
GAGUGACACCAGAAGGGCCAGGAAAGAACCCUGGUAGGAUAUGGAGCGCCCUCGUAACGACCGACAUGAGGAUCACCCAUGUCC |  |  | 0.193 µM | 0.0347 µM
CUUAUGUGAGGAUAUGGUGUUGGCCACAGGAAAAAGAUCCUCCAGAAGGCACAUGAGGAUCACCCAUGUAGUGA | 0.0397 µM | 0.147 µM |  | 
UGAGCCUCGUGAGGAUAUACAUGAGGAUCACCCAUGUAAUAAAGUGAACGGAGGAAACUCCGAAUGUAGAAGGUACGAGGCUCA | 0.0101 µM | 0.0442 µM |  | 
GCACUUUUAUUUGAACCGAUACGAACAUGAGGAUCACCCAUGUAGGAUAUGCUUAAAGUUGUGAUGCAGAAGGACAUUUAGUGC | 0.00918 µM | 0.0107 µM |  | 
UUUUUGUCAGGAUAUCGUGCAUACAACGAAAGUUCUAUGUGCGAGAAGGGACAUGAGGAUCACCCAUGUUACGG | 0.109 µM | 0.371 µM |  | 
AUUUCGUCAGGAUAUCCUAGUAAUUGUUUCAUAUUUACGAUGGAGAAGGGACAUGAGGAUCACCCAUGUUGGUC | 0.0558 µM | 0.169 µM |  | 
GCUGUGGCAUGAGGAUAUGGUCUGCUUUGCAGACCAGAAGGCAUGUCAAUAGACAUGAGGAUCACCCAUGUAGUUAACACAGCA |  |  | 0.51 µM | 0.0386 µM
AACUAUGAAUUGAUAGUGUCUGACAGAAGGCAAUAGGUUGUGACCGACAUGAGGAUCACCCAUGUUGAGGAUAUGUCUAGCUAC | 0.0532 µM | 0.366 µM |  | 
ACAUGAGGAUCACCCAUGUAAUAACAUCGGUUAUACGAAAGUGAGGAUAUCGAUCAGGCAUAUUACGAGAAGGCACAAUAGGGA |  |  | 0.0413 µM | 0.0432 µM
GACAUGGGCUAGAAGGCCUAUCUAUUUAAGUACGAUUUAGAACAGCAUAGGAGGAUAUGGCUAACAUGAGGAUCACCCAUGUUC |  |  | 0.17 µM | 0.0392 µM
AAUUAUUUACAGAAGGAGUAAGAUUAUGUAUUACUAGGAUAUGUUCACAUGAGGAUCACCCAUGUCAAAGUAGGUUUUUUAUGU | 0.0124 µM | 0.0123 µM |  | 

Sequence | apparent Kd [1] | apparent Kd [2] | apparent Kd [3] | apparent Kd [4]
CAAUUUAUAACAGGAUAUGUAUUACAAAAGUUAAUAGAAGGGUUUAAUACAUGAGGAUCACCCAUGUCAUGUGUCAUAAUUACC | 0.0367 µM | 0.0296 µM |  | 
UGCUACCUAGGAUAUACAUGAGGAUCACCCAUGUGAUUCGGUGGCGCGAUCCUUGAAAGUAGAAGGAGGAGCAA | 0.0384 µM | 0.0274 µM |  | 
UGUUGUUGAUAGGAUAUACUUGUAGGAGUUGUAGUAGAAGGAUCUACAUGAGGAUCACCCAUGUAGGAGUGAGU | 0.0175 µM | 0.0172 µM |  | 
CUUUUGUGAGGAUAUCAGUAGUAAAAGAAUAAAAUUACUACUGAGAAGGCACAUGAGGAUCACCCAUGUUCCUC | 0.0425 µM | 0.239 µM |  | 
UGUUGUAUUACAGGAUAUCUAUUAGUUUUGUUUAGAGAAGGGUAUUCACAUGAGGAUCACCCAUGUAUAUACGAGGAAGUUGUG |  |  | 0.059 µM | 0.0652 µM
ACGUUUAAUACAGGAUAUGUUCUUAUACUAUACAUUGCUUAUUACUUAAUUACAGAAGGGUAUAACAUGAGGAUCACCCAUGUA |  |  | 0.108 µM | 0.0632 µM
AUGGUUCUCGUAGGAUAUGUAGGAUAUGCCUACAUGAGGAUCACCCAUGUUCGCAUGGCAGAAGGACAGAAGGACGAUCACCAA |  |  | 0.365 µM | 0.0192 µM
AAUUUACAGGCAGGAUAUACAUGAGGAUCACCCAUGUAAUCAUAUGAUAUUUUUUUUGUAUGAGUGUAGAAGGGCCAAAUAAAA | 0.00779 µM | 0.00799 µM |  | 
CUGAGCAGUCAAGGAUAUCACGUCGAAUAGACGUGAGAAGGUGACCAAUACAUGAGGAUCACCCAUGUAAUACAUGAAGCUCAG |  |  | 0.0381 µM | 0.0174 µM
UUGGACGUCGUAGGAUAUGUAGGUUAUUCCUACAUGAGGAUCACCCAUGUUGACAUGGAAGAAGGACAGAAGGACGAUGUCCAU |  |  | 0.184 µM | 0.00418 µM
AGAAACUACGAGAAGGACAUAUGACCAAGACUAAACAUGAGGAUCACCCAUGUAGGAUAUCGUAGUUUCAGGAUCGUGAGAUCA | 0.00581 µM | 0.0122 µM |  | 
AUAUAUAUUAGAGGAUAUGUGUUCAUGUUACAUGAGGAUCACCCAUGUUUAGGUUGAUUUAUCUUACAGAAGGCUAUACAAUCA | 0.0715 µM | 0.076 µM |  | 
UUUACUUACGAAGGAUAUGGUUACAUGAGGAUCACCCAUGUAUGUAUAUUGAUCUAGUAUUUUAACCAGAAGGUCGUGAUUUUU | 0.0344 µM | 0.0466 µM |  | 
GACGUACAUGAGGAUCACCCAUGUACAAACGUACAAGGAUAUGUGUGGAAACCGUACUAUACAGAAGGUGUUUGUC |  |  | 0.0143 µM | 0.0141 µM
ACCUCACAUGAGGAUCACCCAUGUCAGGAUAUCUAUUAUUGCAGCGUUCCCGUCGCUGAGAGAAGGGACAUUAA | 0.014 µM | 0.0168 µM |  | 
AUUAUUGGCUAAGGAUAUGGAUACAUGAGGAUCACCCAUGUAUAAUUUGUGAUCAUAUAAAUGAUCCAGAAGGUAGCUGUUUAU | 0.0816 µM | 0.22 µM |  | 
UCACACCACGUUAGGAUAUCGCUGGACAAAACUGGCGAGAAGGAACAUGAGGAUCACCCAUGUGACUUCAAGGU | 0.0162 µM | 0.0185 µM |  | 
AACGUGUGAGGAUAUGCCGUGCCCUUCCGGAAGGAGCGGGUGCAGAAGGCACAUGAGGAUCACCCAUGUCGGCA | 0.0339 µM | 0.0498 µM |  | 
CGCACUAUACAUGAGGAUCACCCAUGUUAACUUUAGCUAUUCAGAAGGCAUAAAUAGAGAUUAAAUGAGGAUAUGAUUAGUGCG |  |  | 0.0886 µM | 0.0283 µM
AAUAAACUCACAGGAUAUAGCAGAGGUCGCGUGAACUUACAGGCGACGAGGCUAGAAGGGUGACCACAUGAGGAUCACCCAUGU |  |  | 0.858 µM | 0.0958 µM
AACGUGUGAGGAUAUUAGUUGUACGUCAAUAGACGUAUAAGUGAGAAGGCACAUGAGGAUCACCCAUGUUCCUG | 0.0239 µM | 0.195 µM |  | 
GUGCCUAACUAGAAGGCAGUGUGCAAAGCAUUCUGAGGAUAUGGGUUCCGGAAACGGACAUGAGGAUCACCCAUGUGGCACAAA |  |  | 0.424 µM | 0.0267 µM
CAGGUCUGAGGAUAUCCAUCUUCCUACAUGAGGAUCACCCAUGUUUCCCUCUGGGUUUUCGGAGAAGGCAGUUUUU | 0.263 µM | 0.226 µM |  | 
AGUAAGAUGCAGAAGGUGUCAGCUAGUGCUACGACAUGAGGAUCACCCAUGUACUAGAAACAGUACAAGGAUAUGCAUCUUACA |  |  | 0.0568 µM | 0.00832 µM
AUAAUUUUAUAAUUCUAUUUAUUCAGAAGGCAUAACAUGAGGAUCACCCAUGUAAAUUAAUGUUAUGAGGAUAUGAUUUGGUUA | 0.0186 µM | 0.13 µM |  | 
GGCUAACGGGCUAACAUGAGGAUCACCCAUGUGGACUCAUGGUAGGAUAUGCUGUACAAAGUACAGCAGAAGGGCCGGUGAGCC |  |  | 0.128 µM | 0.978 µM
UUUUAACAUGAGGAUCACCCAUGUCGUUCAAAUCAAGGAUAUCAGACGUGUACACACGCCUGAGAAGGUGAAGCUC |  |  | 0.0511 µM | 0.132 µM
